# ChEMBL document CHEMBL4145586, “Hinduchelins A-D, Noncytotoxic Catechol Derivatives from Streptoalloteichus hindustanus” (J Nat Prod, 2018)
# The source made the active and inactive calls. The calls are words filed in the database; no cut-off is given here.
# What was measured:
# [1] = system: SW480; assay: Cytotoxicity against human SW480 cells assessed as effect on cell viability at 50 uM after 48 hrs by MTT assay; type: cell-based; details: sw480, 48 h
# [2] = system: A549; assay: Cytotoxicity against human A549 cells assessed as effect on cell viability at 50 uM after 48 hrs by MTT assay; type: cell-based; details: a549, 48 h
# [3] = Metal chelating activity assessed as iron-compound complex formation by measuring increase in pyoverdine production in Pseudomonas aeruginosa PAO1 at 50 uM by fluorescence assay
# Procedure, shortened: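 PAO1 grown overnight in LB broth at 37 °C with shaking, then diluted to OD600 0.02 in ABTGC medium. Pyoverdine fluorescence was read on a plate reader, normalized to OD600 and reported as relative fluorescence units.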
# [4] = system: SMMC-7721; assay: Cytotoxicity against human SMMC7721 cells assessed as effect on cell viability at 50 uM after 48 hrs by MTT assay; type: cell-based; details: smmc-7721, 48 h
# [5] = system: MCF7; assay: Cytotoxicity against human MCF7 cells assessed as effect on cell viability at 50 uM after 48 hrs by MTT assay; type: cell-based; details: mcf7, 48 h
# [6] = system: HL-60; assay: Cytotoxicity against human HL60 cells assessed as effect on cell viability at 50 uM after 48 hrs by MTT assay; type: cell-based; details: hl-60, 48 h
Compound,Activity [1],Activity [2],Activity [3],Activity [4],Activity [5],Activity [6]
COc1cccc(-c2nc(C(=O)NCCc3ccccc3)c(C)o2)c1O,Non-Toxic,Non-Toxic,Active,Non-Toxic,Non-Toxic,Non-Toxic
COc1cccc(-c2nc(C(=O)NC[C@@H](O)c3ccccc3)c(C)o2)c1OC,Non-Toxic,Non-Toxic,,Non-Toxic,Non-Toxic,Non-Toxic
COc1cccc(-c2nc(C(=O)NCCc3ccccc3O)c(C)o2)c1OC,Non-Toxic,Non-Toxic,,Non-Toxic,Non-Toxic,Non-Toxic
COc1cccc(-c2nc(C(=O)NCCc3ccccc3O)c(C)o2)c1O,Non-Toxic,Non-Toxic,,Non-Toxic,Non-Toxic,Non-Toxic
